Reference: ChEMBL document CHEMBL1154062, “Novel and potent small-molecule urotensin II receptor agonists” (Bioorg Med Chem, 2009)
The source made the active and inactive calls. The calls are words filed in the database; no cut-off is given here.

Legend:
Format in all cases: functional, cell-based
Urotensin-2 receptor = target: T1, Urotensin-2 receptor (Homo sapiens, UniProt Q9UKP6); experiment: (§1) Agonist activity against human urotensin 2 receptor expressed in […] cells assessed as beta-galactosidase activity after 5 days by R-SAT assay
T1 sequence (Q9UKP6 whole entry): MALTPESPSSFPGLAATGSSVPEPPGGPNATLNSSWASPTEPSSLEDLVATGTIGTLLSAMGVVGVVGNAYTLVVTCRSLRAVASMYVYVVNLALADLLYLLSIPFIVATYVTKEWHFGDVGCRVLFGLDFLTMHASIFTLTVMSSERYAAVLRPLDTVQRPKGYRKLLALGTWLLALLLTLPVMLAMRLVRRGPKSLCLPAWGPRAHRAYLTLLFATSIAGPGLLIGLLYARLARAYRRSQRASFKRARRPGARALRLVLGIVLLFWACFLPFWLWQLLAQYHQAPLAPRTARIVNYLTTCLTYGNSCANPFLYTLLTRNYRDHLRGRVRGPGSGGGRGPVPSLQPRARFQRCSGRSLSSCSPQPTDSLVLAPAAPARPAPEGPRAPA
In short: (§2)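 NIH-3T3 cells grown to 80% confluence in DMEM with 10% bovine calf serum, transiently transfected in roller bottles for 18 h with human UT receptor plus β-galactosidase marker, then frozen. Thawed cells were plated in DMEM with 0.4% calf serum and 30% UltraCulture onto compound. They were incubated 5 days in 5% CO2, with reporter read at 420 nm. Eight doses in triplicate; EC50 from 2–5 determinations; efficacy normalized to UII = 100%.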

[1] = target: T2, Urotensin-2 receptor (Homo sapiens) (UniProt Q9UKP6); experiment: Agonist activity against human urotensin 2 receptor expressed in […] cells assessed as beta-galactosidase activity after 5 days by R-SAT assay relative to urotensin 2; in short: as §2
T2 sequence (whole entry): T1 sequence (Q9UKP6 whole entry)

[2] = target: T2, Urotensin-2 receptor (Homo sapiens); experiment: as §1; in short: as §2

Row | SMILES | EC50 (Urotensin-2 receptor) [nM] | Efficacy [1] | pEC50 [2]
1 | CO[C@@H](C(=O)N[C@H](CCN(C)C)c1ccc2ccccc2c1)c1ccccc1 | 2750 | 53% | –
2 | COc1ccc(-c2cccc(C(=O)NC(CCN(C)C)c3ccc4ccccc4c3)c2)cc1 (configuration not stated) | 646 | 50% | –
3 | COc1ccc(-c2cccc(C(=O)NC(CCN(C)C)c3ccc(Cl)cc3)c2)cc1 (configuration not stated) | 575 | 78% | –
4 | CN(C)CC[C@@H](NC(=O)c1ccc(-c2ccccc2)cc1)c1ccc(Cl)cc1 | – | 96% | –
5 | CN(C)CCC(NC(=O)c1cccc(-c2ccccc2)c1)c1ccc2ccccc2c1 (configuration not stated) | 537 | 67% | –
6 | CN(C)CCC1(c2ccc(Cl)cc2)Cc2ccccc2C(=O)O1 (configuration not stated) | ≥ 1120 | – | –
7 | CN(C)CC[C@H](NC(=O)c1ccc(-c2ccccc2)cc1)c1ccc(Cl)cc1 | – | 116% | –
8 | Cc1ccc(C(CCN(C)C)NC(=O)c2ccc(-c3ccc4ccccc4c3)cc2)cc1 (configuration not stated) | 813 | 83% | –
9 | CN(C)CCC(NC(=O)c1cccc(-c2ccc(Cl)cc2)c1)c1ccc2ccccc2c1 (configuration not stated) | 1100 | 45% | –
10 | CN(C)CCC(NC(=O)c1cccc(-c2ccc3ccccc3c2)c1)c1ccc2ccccc2c1 (configuration not stated) | 3470 | – | –
11 | CN(C)CCC(NC(=O)c1cccc(-c2ccccc2)c1)c1ccc(Cl)cc1 (configuration not stated) | 575 | 92% | –
12 | CO[C@@H](C(=O)N[C@H](CCN(C)C)c1ccc(Cl)cc1)c1ccccc1 | – | 112% | –
13 | Cc1ccc(C(CCN(C)C)NC(=O)c2cccc(-c3ccc(Cl)cc3)c2)cc1 (configuration not stated) | 646 | 39% | –
14 | Cc1ccc(C(CCN(C)C)NC(=O)c2cccc(-c3ccccc3)c2)cc1 (configuration not stated) | 813 | 45% | –
15 | CO[C@@H](C(=O)N[C@@H](CCN(C)C)c1ccc2ccccc2c1)c1ccccc1 | 741 | 140% | –
16 | CO[C@@H](C(=O)N[C@@H](CCN(C)C)c1ccc(Cl)cc1)c1ccccc1 | – | 165% | –
17 | COc1ccc(-c2cccc(C(=O)NC(CCN(C)C)c3ccc(C)cc3)c2)cc1 (configuration not stated) | 1070 | 69% | –
18 | O=C(NC(CCN1CCCCC1)c1ccc(Cl)cc1)c1ccc(-c2ccccc2)cc1 (configuration not stated) | 661 | 57% | –
19 | O=C(NC(CCN1CCCCC1)c1ccc(Cl)cc1)c1ccccc1 (configuration not stated) | 6460 | 55% | –
20 | Cc1ccc(C(CCN(C)C)NC(=O)c2cccc(-c3ccc4ccccc4c3)c2)cc1 (configuration not stated) | – | inactive | inactive
21 | CN(C)CCC(NC(=O)c1ccc(-c2ccccc2)cc1)c1ccc(Cl)cc1 (configuration not stated) | – | 116% | –
22 | CN(C)CCCC(NC(=O)c1ccccc1)c1ccc(Cl)cc1 (configuration not stated) | 3800 | 77% | –

The remaining molecules from weak to strong by EC50 (Urotensin-2 receptor), led by results:

Row | EC50 (Urotensin-2 receptor) [nM] | Efficacy [1] | pEC50 [2] | SMILES
23 | 525 | 77% | – | CN(C)CCC(NC(=O)c1ccc(-c2ccc3ccccc3c2)cc1)c1ccc2ccccc2c1 (configuration not stated)
24 | 457 | 53% | – | CN(C)CC[C@@H](NC(=O)c1ccc(-c2ccc(Cl)cc2)cc1)c1ccc2ccccc2c1
25 | 437 | 63% | – | CN(C)CCC(NC(=O)c1cccc(-c2ccc(Cl)cc2)c1)c1ccc(Cl)cc1 (configuration not stated)
26 | 363 | 41% | – | CN(C)CCC(NC(=O)c1cccc(-c2ccc3ccccc3c2)c1)c1ccc(Cl)cc1 (configuration not stated)
27 | 347 | 119% | – | COc1ccc(-c2ccc(C(=O)NC(CCN(C)C)c3ccc(C)cc3)cc2)cc1 (configuration not stated)
28 | 316 | 91% | – | CN(C)CCCC(NC(=O)c1ccc(-c2ccccc2)cc1)c1ccc(Cl)cc1 (configuration not stated)
29 | 309 | 131% | – | CN(C)CCC(NC(=O)c1ccc(-c2ccc3ccccc3c2)cc1)c1ccc(Cl)cc1 (configuration not stated)
30 | 200 | 114% | – | Cc1ccc(C(CCN(C)C)NC(=O)c2ccc(-c3ccccc3)cc2)cc1 (configuration not stated)
31 | 126 | 108% | – | Cc1ccc(C(CCN(C)C)NC(=O)c2ccc(-c3ccc(Cl)cc3)cc2)cc1 (configuration not stated)
32 | 120 | 111% | – | CN(C)CCC(NC(=O)c1ccc(-c2ccccc2)cc1)c1ccc2ccccc2c1 (configuration not stated)
33 | 105 | 111% | – | COc1ccc(-c2ccc(C(=O)NC(CCN(C)C)c3ccc4ccccc4c3)cc2)cc1 (configuration not stated)
34 | 75.9 | 137% | – | CN(C)CCC(NC(=O)c1ccc(-c2ccc(Cl)cc2)cc1)c1ccc(Cl)cc1 (configuration not stated)
35 | 74.1 | 143% | – | COc1ccc(-c2ccc(C(=O)NC(CCN(C)C)c3ccc(Cl)cc3)cc2)cc1 (configuration not stated)
36 | 43.7 | 129% | – | CN(C)CCC(NC(=O)c1ccc(-c2ccc(Cl)cc2)cc1)c1ccc2ccccc2c1 (configuration not stated)
37 | 22.9 | 129% | – | CN(C)CC[C@H](NC(=O)c1ccc(-c2ccc(Cl)cc2)cc1)c1ccc2ccccc2c1
